Test results as given in ChEMBL document CHEMBL4371014, “Novel Allosteric Ligands of γ-Aminobutyric Acid Transporter 1 (GAT1) by MS Based Screening of Pseudostatic Hydrazone Libraries” (J Med Chem, 2018).
pIC50, pKi: −log10 of the molar value.

Experiments:
[1] = biological target: T1, Sodium- and chloride-dependent GABA transporter 1 (Homo sapiens, UniProt P30531); test: Inhibition of NO711 binding to human GAT1 expressed in COS cell membranes by LC-ESI-MS/MS analysis
[2] = biological target: T2, Sodium- and chloride-dependent GABA transporter 1 (Mus musculus, UniProt P31648); test: Inhibition of NO711 binding to mouse GAT1 expressed in HEK293 cell membranes assessed as residual binding preincubated for 4 hrs followed by NO711 addition and measured after 40 mins by LC-ESI-MS/MS analysis
Procedure, shortened: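 Pseudostatic hydrazone libraries were generated with mouse GAT1 present. Each held eight aldehydes (1.0 µM each) plus hydrazine (200 µM), incubated 4 h. NO711 marker was added directly for a further 40 min. Bound marker was released and quantified by LC-ESI-MS/MS as % remaining specific binding, four replicates (means±SD).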

GABA transporter 4 = biological target: T3, GABA transporter 4 (Mus musculus, UniProt P31650); test: Inhibition of mouse GAT4 expressed in HEK293 cells assessed as reduction in [3H]GABA uptake preincubated for 25 mins followed by [3H]GABA addition and measured after 4 mins by liquid scintillation counting method; type: cell-based
T3 sequence (P31650 whole entry): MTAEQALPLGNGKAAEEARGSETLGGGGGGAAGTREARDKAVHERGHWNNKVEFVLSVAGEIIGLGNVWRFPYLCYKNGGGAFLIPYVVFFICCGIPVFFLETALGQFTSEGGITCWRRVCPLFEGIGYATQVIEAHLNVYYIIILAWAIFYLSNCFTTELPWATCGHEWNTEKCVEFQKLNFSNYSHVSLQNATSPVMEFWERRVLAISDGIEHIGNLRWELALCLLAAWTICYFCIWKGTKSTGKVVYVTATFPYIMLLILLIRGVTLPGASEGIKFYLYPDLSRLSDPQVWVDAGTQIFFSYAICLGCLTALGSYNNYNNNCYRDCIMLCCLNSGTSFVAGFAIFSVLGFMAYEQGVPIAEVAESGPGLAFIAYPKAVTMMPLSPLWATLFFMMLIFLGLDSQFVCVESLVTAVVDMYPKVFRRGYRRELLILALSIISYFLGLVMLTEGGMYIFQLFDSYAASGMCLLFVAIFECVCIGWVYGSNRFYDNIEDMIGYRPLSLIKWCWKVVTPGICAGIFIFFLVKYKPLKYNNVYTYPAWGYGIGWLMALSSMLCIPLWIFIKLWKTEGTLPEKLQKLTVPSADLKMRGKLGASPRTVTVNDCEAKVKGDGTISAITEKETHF

[3] = biological target: T2, Sodium- and chloride-dependent GABA transporter 1; test: Inhibition of mouse GAT1 expressed in HEK293 cells assessed as reduction in [3H]GABA uptake preincubated for 25 mins followed by [3H]GABA addition and measured after 4 mins by liquid scintillation counting method; type: cell-based
[4] = biological target: T1, Sodium- and chloride-dependent GABA transporter 1; test: Inhibition of NO711 binding to human GAT1 expressed in COS cell membranes preincubated for 25 mins by LC-ESI-MS/MS analysis

T1 sequence (P30531 whole entry): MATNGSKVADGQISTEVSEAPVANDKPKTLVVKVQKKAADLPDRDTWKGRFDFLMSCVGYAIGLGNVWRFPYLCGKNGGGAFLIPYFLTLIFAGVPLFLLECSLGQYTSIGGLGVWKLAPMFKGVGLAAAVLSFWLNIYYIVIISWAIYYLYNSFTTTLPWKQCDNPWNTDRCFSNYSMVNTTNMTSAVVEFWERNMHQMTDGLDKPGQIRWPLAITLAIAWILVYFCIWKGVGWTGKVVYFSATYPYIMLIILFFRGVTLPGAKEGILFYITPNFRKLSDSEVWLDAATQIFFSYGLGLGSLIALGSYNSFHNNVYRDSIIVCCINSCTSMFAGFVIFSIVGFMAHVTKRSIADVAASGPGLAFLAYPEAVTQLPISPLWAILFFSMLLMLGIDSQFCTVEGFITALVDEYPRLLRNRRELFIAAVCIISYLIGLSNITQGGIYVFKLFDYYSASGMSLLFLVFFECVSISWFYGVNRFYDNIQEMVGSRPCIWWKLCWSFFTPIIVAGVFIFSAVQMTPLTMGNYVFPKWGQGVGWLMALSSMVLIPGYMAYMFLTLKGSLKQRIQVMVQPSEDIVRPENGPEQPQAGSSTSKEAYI

| Structure (SMILES) | pIC50 [1] | pKi [2] | pIC50 (GABA transporter 4) | pIC50 [3] | pIC50 [4] |
| --- | --- | --- | --- | --- | --- |
| O=C(O)[C@H]1CNC[C@@H](CCN/N=C/c2ccc(-c3ccc(C(F)(F)F)cc3Cl)o2)C1 (racemic) | 3.77 to 4.57 | 6.21 | 4.38 | 4.35 | 3.87 to 4.51 |
| O=C(O)[C@H]1CNC[C@@H](CN/N=C/c2ccc(-c3cccc(C(F)(F)F)c3)o2)C1 (racemic) |  | 6.15 |  |  |  |
| O=C(O)[C@H]1CNC[C@@H](CN/N=C/c2ccc(-c3ccc(Cl)cc3[N+](=O)[O-])o2)C1 (racemic) |  | 5.83 |  |  |  |
| O=C(O)[C@H]1CNC[C@@H](CN/N=C/c2ccc(-c3ccccc3C(F)(F)F)o2)C1 (racemic) |  | 5.64 |  |  |  |
| O=C(O)[C@H]1CNC[C@@H](CN/N=C/c2cccc(Oc3ccccc3)c2)C1 (racemic) |  | 6.02 |  |  |  |
| O=C(O)[C@H]1CNC[C@@H](CN/N=C/c2ccc(-c3ccccc3Br)o2)C1 (racemic) |  | 5.84 |  |  |  |
| O=C(O)[C@H]1CNC[C@@H](CN/N=C/c2cnc(-c3ccc4ccccc4c3)nc2)C1 (racemic) |  | 6.03 |  |  |  |
| O=C(O)[C@H]1CNC[C@@H](CN/N=C/c2ccc(-c3cccc4ccccc34)o2)C1 (racemic) | 3.77 to 4.57 | 6.67 | 4.12 | 4.64 | 4.37 |
| O=C(O)[C@H]1CNC[C@@H](CCN/N=C/c2ccc(-c3ccc(Cl)cc3Cl)o2)C1 (racemic) | 3.77 to 4.57 | 6.32 | 4.82 | 4.45 | 3.87 to 4.51 |
| O=C(O)[C@H]1CNC[C@@H](CN/N=C/c2ccc(-c3cc(C(F)(F)F)cc(C(F)(F)F)c3)o2)C1 (racemic) | 3.77 to 4.57 | 6.61 |  |  | 3.87 |
| O=C(O)[C@H]1CNC[C@@H](CN/N=C/c2ccc(-c3ccc(Cl)cc3Cl)o2)C1 (racemic) |  | 6.19 |  |  |  |
| O=C(O)[C@H]1CNC[C@@H](CN/N=C/c2ccc(-c3ccc(F)c(C(F)(F)F)c3)o2)C1 (racemic) |  | 5.90 |  |  |  |
| O=C(O)[C@H]1CNC[C@@H](CN/N=C/c2ccc(-c3ccc(C(F)(F)F)cc3Cl)o2)C1 (racemic) | 3.77 to 4.57 | 6.35 |  | 4.38 | 3.87 to 4.51 |
| O=C(O)[C@H]1CNC[C@@H](CN/N=C/c2ccc(-c3cc(C(F)(F)F)ccc3Cl)o2)C1 (racemic) | 3.77 to 4.57 | 6.33 |  | 4.09 | 3.87 to 4.51 |
| O=C(O)[C@H]1CNC[C@@H](CN/N=C/c2ccc(-c3cccc(Cl)c3)o2)C1 (racemic) |  | 5.73 |  |  |  |
| O=C(O)[C@H]1CNC[C@@H](CN/N=C/c2ccc(-c3ccccc3Cl)o2)C1 (racemic) |  | 5.91 |  |  |  |
| Cc1ccsc1C(=CCCN1CCC[C@@H](C(=O)O)C1)c1sccc1C [TIAGABINE] |  | 7.56 |  |  |  |
